Measurements as given in ChEMBL document CHEMBL4007439, “Design, Synthesis, and Evaluation of a Novel Series of Oxadiazine Gamma Secretase Modulators for Familial Alzheimer's Disease” (J Med Chem, 2017).
The source made the active and inactive calls. No cut-off for these calls is given here.

Columns and labels:
[1] = Modulation of gamma-secretase in human H4 cells expressing human APP751 assessed as inhibition of amyloid beta 42 production incubated overnight by sandwich ELISA; type: cell-based
Outline: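 Aβ42 EC50 in H4 cells overexpressing WT human APP751; each value is the average of n > 2 assays, each run in duplicate.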

[2] = Unbound intrinsic clearance in rat hepatocytes; type: ADME, cell-based, Hepatocyte
Mus musculus = assay: Reduction in amyloid beta 42 levels in mouse brain at 30 mg/kg, po measured at 6 hrs post dose by ELISA; type: functional
Outline: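 Single oral dose of 30 mg/kg; brain (mouse, rat) and rat CSF Aβ42 and Aβ37 measured 6 h post-dose, expressed relative to vehicle; total and free brain drug levels and brain:plasma ratio taken at the same time.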

[3] = Modulation of gamma-secretase (unknown origin); design: species or system Homo sapiens

SMILES: COc1nc(C2=NOC[C@@H]3[C@H](Oc4ccc(F)cc4C)CCCN23)ccc1-n1cnc(C)c1
- EC50 ([1]; Homo sapiens): 0.197 µM

SMILES: COc1nc(C2=NOC[C@H](COc3ccc(F)cc3C)N2)ccc1-c1ocnc1C
- EC50 ([1]; Homo sapiens): 1.36 µM

SMILES: COc1nc(C2=NOC[C@H](COc3ccc(F)cc3C)N2)ccc1-n1cnc(Cl)c1
- CL free [2]: 246.3 L/h/kg
- EC50 ([1]; Homo sapiens): 0.072 µM

SMILES: COc1nc(C2=NOC[C@@H]3[C@H](Oc4ccc(F)cc4C)CCCN23)ccc1-c1ccnc(C)c1
- EC50 ([1]; Homo sapiens): 0.24 µM

SMILES: COc1cc(C2=NOC[C@H](COc3ccc(Cl)cc3C(F)(F)F)N2)ccc1-c1ccnc(C)c1
- Activity (Mus musculus): inactive
- EC50 ([1]; Homo sapiens): 0.249 µM

SMILES: COc1nc(C2=NOC[C@H](COc3ccc(Cl)cc3C(F)(F)F)N2)ccc1-n1cnc(C)c1
- CL free [2]: 229.8 L/h/kg
- Activity (Mus musculus): inactive
- EC50 ([1]; Homo sapiens): 0.027 µM

SMILES: COc1nc(C2=NOC[C@H](COc3ccc(F)cc3C)N2)ccc1-c1cnc(C)s1
- EC50 ([1]; Homo sapiens): 1.27 µM

SMILES: COc1nc(C2=NOCC3CN(c4ccc(Cl)cc4C(F)(F)F)CCN23)ccc1-n1cnc(C)c1 (single isomer, unassigned; (-))
- EC50 [1]: 0.307 µM

SMILES: COc1cc(C2=NOC[C@H](COc3ccc(F)cc3C)N2)ccc1-c1ccnc(C)c1
- Activity (Mus musculus): inactive
- EC50 ([1]; Homo sapiens): 0.109 µM

SMILES: COc1cc(C2=NOC[C@@H](COc3ccc(F)cc3C)N2)ccc1-n1cnc(C)c1
- Activity (Mus musculus): inactive
- EC50 ([1]; Homo sapiens): 2.89 µM

SMILES: COc1cc(C2=NOC[C@H](COc3ccc(F)cc3C)N2)ccc1-n1cnc(C)c1
- Activity (Mus musculus): inactive
- EC50 ([1]; Homo sapiens): 0.23 µM

SMILES: COc1cc(N2CCC(C(=O)N3CCC[C@@H](Oc4ccc(Cl)cc4C(F)(F)F)C3)CC2)ccn1
- EC50 [3]: 0.035 µM
